# From PubChem BioAssay
# Rows were chosen to be rich in hits. Some 3.7% of all compounds tested hit in one or more screens of this group.
# Kir21 block – blocks the mouse Kir2.1 inward-rectifier potassium channel | 310,000 compounds, 0.85% hits | P35561 | HEK293-Kir2.1, FluxOR thallium flux fluorescence; hits give low values | B-score at 10 µM;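 active means fluorescence ratio B-score at or below minus 3 SD of library scores, with starting-brightness B-score within 2 SD, cut at about -4.2 in these data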;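 further: channel flux triggered by added potassium and thallium sulfate stimulus; B-score of peak minus minimum fluorescence over baseline after thallium stimulus; more negative B-score means stronger Kir2.1 block with less thallium influx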
# KCNQ1 inh – inhibitors of human KCNQ1 potassium channel | CHO-K1 KCNQ1, FluxOR thallium flux fluorescence; hits give high values | 310,000 compounds, 1.3% hits | B-score at 10 µM;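 active means compounds whose thallium flux B-score, printed positive for inhibition, exceeds three library SD while starting fluorescence stays within three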;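 further: channel opened by potassium depolarization with thallium stimulus after 20 min compound exposure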
# hERG rescue – compounds protecting human hERG from proarrhythmic drug block; activation (rescue from dofetilide block), less the hit threshold, % at 10 µM; 310,000 compounds, 0.51% hits; CHO-hERG, FluxOR thallium flux, dofetilide IC70 present; AID 1511;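 active means activation above the mean of controls blocked by dofetilide plus 5 SD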;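 further: thallium influx through hERG after potassium depolarization seen as dye fluorescence rise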
# KCNK3 inh – human KCNK3 channel inhibition, primary screen. O14649. CHO-KCNK3 thallium flux, FluxOR fluorescence; hits give low values. B-score at 10 µM. 340,000 compounds, 0.84% hits;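 active means B-score under library mean minus 4 SD, starting fluorescence ratio at most library mean plus 5 SD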;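 further: more negative B-score means stronger inhibition of thallium flux through KCNK3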
# KCNQ1 act – potentiates or activates the human KCNQ1 potassium channel | B-score at 10 µM | CHO-K1 KCNQ1, thallium flux FluxOR fluorescence; hits give high values | P51787 | 310,000 compounds, 0.35% hits;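 active means fluorescence ratio B-score, a plate-corrected score, at least three library SD, with initial intensity B-score within 5 SD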
#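 Assay system: stable KCNQ1 CHO-K1 line; medium: assay buffer, equal DMSO in all wells; timing: 90 min dye loading and 20 min compound exposure, both at room temperature; technique: kinetic FluxOR thallium fluorescence, 10-s 1-Hz baseline, 110-s post-stimulus read; read-out basis: B score of baseline-normalized fluorescence ratio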
# KCNK9 block – inhibitors of human KCNK9 two-pore domain potassium channel | Q9NPC2 | HEK293 KCNK9, FluxOR thallium flux fluorescence; hits give low values | B-score at 10 µM | 310,000 compounds, 1.2% hits | AID 488922;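 active means ratio B-score over 3 SD below the library mean, with starting fluorescence within 5 SD of its mean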;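 further: negative B-score means less thallium flux so channel inhibition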
# Starred values were filed as active, the others as inactive; i = inactive; / = no result given.
SMILES,Kir21 block,KCNQ1 inh,hERG rescue,KCNK3 inh,KCNQ1 act,KCNK9 block
NC(=O)c1ccc(SCC(=O)OCC(=O)N2CCCC2=O)c([N+](=O)[O-])c1,0.47,i,-11.6,i,i,i
COc1ccc(C2c3ccc4ccccc4c3Oc3ncn(CCO)c(=N)c32)cc1 (configuration not stated),-5.21*,i,-13.2,i,i,i
O=C(CSc1ncnc2c1cnn2-c1ccc(Cl)cc1)NCc1ccc2c(c1)OCO2,0.15,i,4.7*,i,i,i
COc1ccc(-c2csc(NC(=S)NC(=O)c3ccco3)n2)cc1,1.44,i,-3.3,i,8*,i
C=CCn1c(COc2ccccc2)nnc1SCc1ccc(C#N)cc1,-11*,i,-4.9,i,i,i
COc1ccccc1C(=O)NNC(=O)C(=O)NC1CCCCC1,0.59,i,20.8*,i,20*,i
Cc1nc2sc(C(c3ccccc3)N3CCN(C(=O)c4ccco4)CC3)c(O)n2n1 (configuration not stated),-0.9,i,1.6,i,12*,i
COc1ccc(S(=O)(=O)N2CCOCC2)cc1NC(=O)c1c(-c2ccccc2)noc1C,/,/,/,i,/,/
Cc1ccc(SCCOCCN2CCc3ccccc3C2)cc1,-4.62*,i,-12.2,i,i,i
CCN(Cc1ccccc1)C(=O)c1oc2ccc(C)cc2c1C,0.13,i,5.0*,i,i,i
COc1cc(/C=C2\C(=N)N3N=C(C)SC3=NC2=O)cc(OC)c1OCCOc1ccccc1C,1.99,i,-1.4,i,i,i
C#CCn1c(=NC(=O)CSC(C)=O)sc2cc(F)ccc21,-0.79,i,0.1,i,i,-7.81*
CCOC(=O)C1(CCCc2ccccc2)CCN(C(=O)CSC)CC1,-1.46,i,-5.4,i,i,i
COc1ccc(OC)c(NC(=O)c2c(NC(=O)c3ccco3)sc3c2CCC3)c1,0.77,i,-9.1,/,i,-7.54*
COCCNC(=O)c1ccccc1NC(=O)Cc1ccccc1,0.1,i,-3.3,i,i,i
Cc1nc(NC(=O)C2CC2)sc1C(=O)Nc1ccccc1Cl,-0.46,i,-5.6,i,i,i
Cc1cc(C)c2c3c(c(-c4ccccc4)n2n1)c(=O)n(C)c(=O)n3C,/,/,/,i,/,/
COc1cc(C2c3cc4c(cc3C(OC3OC5COC(c6cccs6)OC5C(O)C3O)C3COC(=O)C23)OCO4)cc(OC)c1O (configuration not stated),2.5,8*,-13.0,i,i,i
COc1ccccc1CNC(=O)CN1C(=O)NC2(CCCCCC2)C1=O,/,/,/,i,/,/
Cc1ccc(S(=O)(=O)N2CCOCC2)cc1C(=O)NCCCn1ccnc1,-2.06,i,4.7*,i,i,i
Cc1cccc(NC(=O)c2ccc(COc3ccc4ccccc4c3)o2)n1,0.27,i,-3.1,i,i,i
COc1ccc(CN2C(=O)C(=O)N(CC(N)=O)C2=O)cc1,0.66,i,-8.2,i,i,i
Cc1cccc(/C(N)=N/OC(=O)CCCc2ccccc2)c1,3.13,i,-5.1,i,i,i
CCOc1ccc(CN2CCN(Cc3cc4ccccc4[nH]3)CC2CCO)cc1 (configuration not stated),-0.04,i,-6.6,i,i,i
O=C(Cn1nnc2ccccc21)N/N=C\C=C\c1ccccc1,0.09,i,6.7*,i,i,i
SMILES,Kir21 block,KCNQ1 inh,hERG rescue,KCNK3 inh,KCNQ1 act,KCNK9 block
COc1ccc(C2c3ccc4ccccc4c3Oc3ncn(CCCO)c(=N)c32)cc1 (configuration not stated),-2.93,i,-19.8,i,i,i
Cc1cc(C)n(-c2nncn2NC(=O)c2ccc(Cl)cc2O)n1,0.24,i,-5.3,i,i,i
COc1cc(C)ccc1OCCCOc1ccccc1Br,-1.96,i,-4.0,i,i,i
O=C(/C=C/c1ccc([N+](=O)[O-])cc1)c1ccccc(=O)c1O,/,/,/,i,/,/
Cc1ccccc1SCC(=O)OCC(=O)NCc1ccccc1,/,/,/,i,/,/
COc1cc2cc(CN(Cc3cccs3)C(=S)Nc3cccc(C)c3)c(=O)[nH]c2cc1OC,0.82,7*,-11.3,/,i,i
Cc1cc(C)c(OCC(=O)OC(C)C(=O)N2CCc3ccccc32)c(C)c1 (configuration not stated),0.1,i,-12.8,i,i,i
CN(C)C(=O)CSc1ccccc1C(=O)OCC(=O)NC1CC1,/,/,/,i,/,/
COc1ccc(S(=O)(=O)Nc2cccc(S(=O)(=O)NC3=NCCC3)c2)cc1[N+](=O)[O-],2.09,i,-7.5,i,i,i
CC(C)(C)C(=O)/C(=C\c1ccc([N+](=O)[O-])cc1)n1cncn1,-7.29*,i,-5.7,/,i,i
NC(=O)C1CCN(C(=O)CN(C2CCCCC2)S(=O)(=O)c2ccc(F)cc2)CC1,0.51,i,-6.5,i,i,i
COc1ccc(OCCCN2CCc3ccccc3C2)cc1,0.16,i,-3.6,i,i,i
COc1ccc(C(C)=O)cc1COC(=O)Cc1cc(OC)c(OC)c(OC)c1,-2.36,i,-9.7,i,i,i
COc1ccccc1/C=C1\SC(=S)N(CCC(=O)NNC(=O)c2ccccc2O)C1=O,1.49,6*,-27.9,i,i,i
Cn1nc(C(F)(F)F)c(-c2cccc(C(F)(F)F)c2)c1NC(=O)Nc1ccc(F)cc1,-1.15,i,-4.3,i,i,i
CC(C)CC(C(=O)Nc1cccc(O)c1)N1C(=O)c2ccccc2C1=O (configuration not stated),1.51,i,-1.7,i,i,i
CN(C1CCCCC1)S(=O)(=O)c1cccc2nsnc12,-5.11*,i,-3.7,i,i,i
CCCOc1ccc(OCCOCCN2CCc3ccccc3C2)cc1,-10.1*,i,-9.7,i,i,i
COc1ccc(S(=O)(=O)N2CCN(C(=O)NCc3ccc(C)cc3)CC2)cc1,0.04,i,-12.3,i,i,i
Cc1ccc(N(CC2CO2)S(=O)(=O)c2ccc([N+](=O)[O-])cc2)cc1 (configuration not stated),-4.32*,i,-1.5,i,i,i
O=C(O)CCC(=O)Nc1ccc(SSc2ccc(NC(=O)CCC(=O)O)cc2)cc1,-1.49,i,-3.4,i,i,i
Oc1c(/C=N/c2ccccn2)sc2ccccc12,-0.04,i,-9.1,i,11*,i
CC(CCc1ccccc1)NC(=O)COC(=O)c1cc(NS(=O)(=O)c2ccc(Cl)c([N+](=O)[O-])c2)ccc1O (configuration not stated),0.78,6*,-15.2,i,i,i
Cc1nn(C)cc1CN(C)Cc1c(C(=O)N(C)Cc2ccccc2)nc2ccccn12,1.82,i,6.5*,i,i,i
